Assay outcomes from PubChem BioAssay.
hiPSC survival: increases survival of single human iPS cells | hiPSC single-cell survival, ATPlite luminescence; 100% = ROCK inhibitor wells, 0% = DMSO | survival enhancement, % at 20 µM | 0.044% of 360,000 active | AID 602274; in the data active means survival enhancement above about 18%;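 further: cells exposed to compounds for 16 hours before the ATP read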
MT1-MMP act inh: blocks activation of human MT1-MMP; P50281; HT1080 RFP-PRO-GFP cells, GFP/RFP ratio fluorescence, overnight; percent of plate control window, DMSO zero; GFP/RFP ratio change, % at 20 µM; 0.061% of 360,000 active; AID 651647;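 active means GFP/RFP ratio change of at least 30% with cell ATP level not reduced by more than half and red fluorescence within 50% of control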
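Material – HT1080 RFP-PRO-GFP cells · Control set – DMSO wells and RFP-L50D-GFP cells · Incubation – overnight cell settling, then overnight compound exposure, 37 °C, 5% CO2 · Compound dosing – single-point 20 µM compound, 1% DMSO · Read-out – GFP/RFP fluorescence ratio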
SKN-1 inh: C. elegans SKN-1 inhibition; C. elegans VP596 Pgst-4::GFP/RFP ratio, acrylamide-induced, 24 h; 0.49% of 360,000 active; inhibition, % at 21.8 µM;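 active means interference check ratio from 0.5 to 1.5 plus GFP to RFP signal ratio inhibition reaching or exceeding a fixed threshold, cut at about 30% in these data, passing the limit was not always enough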
FAS-TE inh: inhibitors of human fatty acid synthase thioesterase domain; recombinant FAS-TE, OMFH fluorogenic substrate, fluorescence endpoint; P49327; inhibition, % at 15 µM; 0.67% of 360,000 active;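 active means compounds whose normalised, plate-corrected inhibition of enzyme fluorescence in the single-dose primary screen is 50% or more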;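 further: 0% = DMSO with enzyme and 100% = substrate without enzyme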
DAGLB inhibitor: blocks human DAGLB lipase activity; HEK293T DAGLB membrane lysate, EnzChek fluorogenic substrate; inhibition, % at 5.17 µM; 0.059% of 340,000 active; Q8NCG7; AID 504411; in the data active means inhibition above about 34%;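 further: 0% = enzyme with vehicle and 100% = wells lacking enzyme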
FAS-TE inh conf: confirmation of human fatty acid synthase thioesterase inhibitors; inhibition, % at 15 µM; recombinant FAS-TE, OMFH fluorogenic substrate, fluorescence; AID 624325; 45% of 2,300 active; shares compounds with FAS-TE inh;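 active means compounds inhibiting the enzyme by at least 50% at 15 µM in any one of the replicates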;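 further: 0% = enzyme with DMSO only and 100% = wells lacking enzyme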
* marks the source's active call; other numbers are inactive results. A selection: hits, their analogues and other compounds. The true share with any hit is near 1.3%.

How did COCCCn1c(=NC(=O)c2ccccc2)c(C#N)cc2c(=O)n3cccc(C)c3nc21 do in these assays?
hiPSC survival: 0; MT1-MMP act inh: -4; SKN-1 inh: 7; FAS-TE inh: 51*; DAGLB inhibitor: 1; FAS-TE inh conf: 46

What do the screens show for `Cc1cc(C(=O)CSc2nnc(NCc3ccccc3)s2)c(C)n1C`?
hiPSC survival: -1; MT1-MMP act inh: -3; SKN-1 inh: 1; FAS-TE inh: -5; DAGLB inhibitor: 4

How did CCOC1=C2[C@H](c3ccccc3Cl)N(S(=O)(=O)c3ccc(C)cc3)C[C@H]2C(C#N)(C#N)C(C#N)(C#N)C1 do in these assays?
hiPSC survival: -1; MT1-MMP act inh: 0; SKN-1 inh: -2; FAS-TE inh: 76*; FAS-TE inh conf: 14

What do the screens show for `Cc1ccc(NC(=O)NNC(=O)Cn2nc(-c3ccccc3)c(-c3ccccc3)c(C#N)c2=O)cc1`?
hiPSC survival: 3; MT1-MMP act inh: -1; SKN-1 inh: 1; FAS-TE inh: 68*; DAGLB inhibitor: -1; FAS-TE inh conf: 58*

How did O=[N+]([O-])c1ccc(Nc2nc(N/N=C\c3ccc4c(c3)OCO4)nc(N3CCCCC3)n2)cc1 do in these assays?
hiPSC survival: 0; MT1-MMP act inh: -1; SKN-1 inh: 9; FAS-TE inh: 56*; DAGLB inhibitor: -3; FAS-TE inh conf: 18

Results for CN1CCN(c2nc3ccccn3c(=O)c2/C=C(\C#N)S(=O)(=O)c2ccc(Cl)cc2)CC1 ?
hiPSC survival: 0; MT1-MMP act inh: -2; SKN-1 inh: 1; FAS-TE inh: 25; DAGLB inhibitor: 2

What do the screens show for `COc1cccc(CCN2C(=O)CCC3=C2CCC3=O)c1`?
hiPSC survival: -1; MT1-MMP act inh: 3; SKN-1 inh: -4; FAS-TE inh: -1

What do the screens show for `COc1ccc(-c2cc([N+](=O)[O-])ccc2OCC(=O)N(C)CC(=O)Nc2ccc(C)cc2)cc1`?
hiPSC survival: 0; MT1-MMP act inh: -3; SKN-1 inh: 4; FAS-TE inh: 60*; DAGLB inhibitor: -6; FAS-TE inh conf: 64*

How did Cn1c(=O)oc2cc(S(=O)(=O)Nc3cccc(C(=O)O)c3)ccc21 do in these assays?
hiPSC survival: 5; MT1-MMP act inh: 2; SKN-1 inh: -3; FAS-TE inh: -7; DAGLB inhibitor: 0

How did CCOC(=O)C1CCN(C(=O)c2ccc3c(=O)n4nc(Nc5cc(C)ccc5C)sc4nc3c2)CC1 do in these assays?
hiPSC survival: 2; MT1-MMP act inh: -1; SKN-1 inh: 17; FAS-TE inh: 55*; DAGLB inhibitor: 2; FAS-TE inh conf: 25

Results for COc1ccc(-c2c(-c3ccsc3)oc3c2C(O)CCC3)cn1 (centres undefined) ?
hiPSC survival: 0; MT1-MMP act inh: 4; SKN-1 inh: 3; FAS-TE inh: -10

Results for COc1cc(C(=O)COC(=O)c2cc([N+](=O)[O-])ccc2N2CCOCC2)ccc1OC(F)F ?
hiPSC survival: 0; MT1-MMP act inh: -2; SKN-1 inh: 6; FAS-TE inh: 55*; DAGLB inhibitor: -1; FAS-TE inh conf: 57*

What do the screens show for `O=S(=O)(/N=C(\Sc1ccccc1)c1ccccc1)c1ccc(Cl)cc1`?
hiPSC survival: 3; MT1-MMP act inh: 0; SKN-1 inh: 7; FAS-TE inh: 66*; DAGLB inhibitor: 3; FAS-TE inh conf: 41

What do the screens show for `O=[N+]([O-])c1ccc(-n2nncc2-c2ccc(Cl)cc2)cc1`?
hiPSC survival: 0; MT1-MMP act inh: 2; SKN-1 inh: 7; FAS-TE inh: 33; DAGLB inhibitor: -3

How did CCO[C@H]1OC(C(=O)NCc2ccccc2)=C[C@@H](C2CCCCC2)[C@@H]1CCCO do in these assays?
hiPSC survival: 0; MT1-MMP act inh: -1; SKN-1 inh: -4; FAS-TE inh: 57*; DAGLB inhibitor: -3; FAS-TE inh conf: 63*

Results for Cc1ccc2cc(COC(=O)c3cccc([N+](=O)[O-])c3)c(=O)[nH]c2c1 ?
hiPSC survival: 1; MT1-MMP act inh: 2; SKN-1 inh: -7; FAS-TE inh: 63*; DAGLB inhibitor: -1; FAS-TE inh conf: 27

What do the screens show for `O=c1ccn([C@@H]2O[C@H](CNCc3ccccc3OCc3ccc(Cl)cc3Cl)[C@@H](O)[C@H]2O)c(=O)[nH]1`?
hiPSC survival: 1; MT1-MMP act inh: 0; SKN-1 inh: -1; FAS-TE inh: -3

How did O=C(NC1CCCC1)c1cccc2c1C(=O)c1ccc(Cl)cc1S2(=O)=O do in these assays?
hiPSC survival: 2; MT1-MMP act inh: 2; SKN-1 inh: -4; FAS-TE inh: -3; DAGLB inhibitor: 1

Results for CC(/C=C1\SC(=S)N(NC(=O)c2ccc(C)cc2)C1=O)=C\c1ccccc1 ?
hiPSC survival: 4; MT1-MMP act inh: 2; SKN-1 inh: -5; FAS-TE inh: 18; DAGLB inhibitor: -9

What do the screens show for `COCCNC(=O)C1(C)CCCN(C(=O)c2cccnc2SC)C1` (centres undefined)?
hiPSC survival: 4; MT1-MMP act inh: 7; SKN-1 inh: 7; FAS-TE inh: -9

How did COc1ncccc1-c1ccc2nncn2c1 do in these assays?
hiPSC survival: 6; MT1-MMP act inh: 0; SKN-1 inh: 13; FAS-TE inh: -7

How did CCOC(=O)c1cc2c(=Cc3ccc(N(C)C)cc3)c3ccccc3n2[n+]1C do in these assays?
hiPSC survival: -3; MT1-MMP act inh: 83; SKN-1 inh: 74; FAS-TE inh: 62*; DAGLB inhibitor: -3; FAS-TE inh conf: 61*

Results for O=c1c(-c2cccs2)nc2ccccc2n1C(c1ccccn1)c1nc2ccccc2[nH]1 (centres undefined) ?
MT1-MMP act inh: 0; SKN-1 inh: 4

What do the screens show for `CNc1ccccc1C(C)(C)c1cc(-c2cccc([N+](=O)[O-])c2)no1`?
hiPSC survival: -1; MT1-MMP act inh: 1; SKN-1 inh: 12; FAS-TE inh: 21; DAGLB inhibitor: -4

How did Cc1cc(C)c2c(c1)-c1c(ssc1=S)C(C)(C)N2C(=O)CN1C(=O)c2ccccc2C1=O do in these assays?
hiPSC survival: 0; MT1-MMP act inh: 0; SKN-1 inh: 8; FAS-TE inh: 63*; DAGLB inhibitor: 19; FAS-TE inh conf: 31
